The array DNA melting data of Ke et al. (doi:10.1101/2024.01.08.574731)

Tests used:
[1] = folding enthalpy; higher = less favourable; fluorescence melt of hairpins on a sequencing array, two-state fit; settings: sodium 0.088 M
How it was run: (§1)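 Hairpins were imaged by Cy3 fluorescence on a sequenced MiSeq flow cell with annealed Cy3 and quencher oligos, in 50 mM Na-HEPES pH 8.0, 25 mM NaCl, in 2.5 °C steps up to 60 °C. Bootstrapped two-state fits of normalised signals gave melting temperature and folding enthalpy. Four replicates were combined by inverse variance, and fitted temperatures were raised by 9.35 °C to match UV melts.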

[2] = melting temperature; fluorescence melt of hairpins on a sequencing array, two-state fit, raised by 9.35 °C to match UV melts; settings: sodium 0.088 M
How it was run: as §1

Sequence	folding enthalpy [1] [kJ/mol]	Tm [2] [°C]
GCCGTGCGAAAGCAGGC (((.(((....))))))	-99	68.2
GATCGAATCGTCGATC ((((((....))))))	-134	51.4
GAGGGAGAAATCCCTC ((((((....))))))	-150	53.8
GATAGCGAAAGCTAATC ((((((....))).)))	-53.5	40.7
GGCGGCACGAAAGTGGCC (((..(((....))))))	-48.3	52
CGGACGGAAACGTGTCCG ((((((....)))..)))	-137	49.5
GCAGCCGGAAACGGTTGC (((.(((....))).)))	-209	64.8
GATCTAATTATAGATC ((((((....))))))	-121	37.9
GCGTAAGGAAACCTACGC (((((.(....).)))))	-167	49
GCATACGGAAACATATGC (((((.(....).)))))	-102	37
GTAGGGGGAAACTCCTAC (((((.(....).)))))	-119	47.2
GATCACCGAAAGGTTATC (((.(((....))).)))	-116	40.4
GCTATCCGAAAGGAGAGC (((.(((....))).)))	-163	58.6
GTGACGGAAACGTCAC ((((((....))))))	-138	68.7
GATCGGCGTTCCGATC ((((((....))))))	-164	56.3
CGCGGACGAATCCGCG ((((((....))))))	-139	68.5
CGGTTCGGAAACGACCG (((.(((....))))))	-149	50.6
GCGAGCAGTCGC ((((....))))	-109	52.6
GTAACGGGAAACTGTTAC (((((.(....).)))))	-127	46.3
GCAATGCGAAAGCAACGC ((..(((....)))..))	-60.5	40.2
GATCAATCCTTTGATC ((((((....))))))	-164	48.6
GCATTTCGAAAGAAGTGC (((.(((....))).)))	-191	51.4
GAGCTTGGAAACGAGCTC (((((.(....).)))))	-189	53.4

Sequence	folding enthalpy [1] [kJ/mol]	Tm [2] [°C]
GACCTTGGAAACAAGGTC (((((((....)))))))	-170	63
GTGCTCGAAAGAGAACAC ((((((....)))..)))	-82	44.5
GGAACCTCGAAAGAGTCC (((..(((....))))))	-47.4	27
GCCTCGCGAAAGCGCGGC (((.(((....))).)))	-171	61.3
ACGGTGAAAACCGT (((((....)))))	-95.9	55
GCTACGGGAAACCACAGC (((..((....))..)))	-89.4	36
GATTGTGCGAAAGCAATC (((..(((....))))))	-53.6	34
GATCTATTCTTAGATC ((((((....))))))	-171	44.8
GGCGGAGGAAACTCCGTC (.(((((....))))).)	-107	61.2
GCCAACGAAAGTTAAGGC ((((((....)))..)))	-107	45.8
GACATAGGAAACCATGTC (((((.(....).)))))	-122	37.5
GCGCTCGAAAGAGGCCGC ((((((....)))..)))	-69	47.5
GCCCAGCGAAAGCTATGC ((..(((....)))..))	-21.5	25.6
GCAGGGGCGAAAGCCTGC (((..(((....))))))	-73.7	53.7
GCATCCGAAAGGATGTGC ((((((....)))..)))	-79	60.5
GCAAGGGGAAACCCTTGC (((((((....)))))))	-160	68.3
GCGACCTTCGC ((((...))))	-106	48.2
GCGGCGCGAAAGCACAGC ((.(.((....)).).))	-125	63.7
GCGGAAATCCGC ((((....))))	-85.3	51.6
GCAGAGCGAAAGCGCGGC ((.(.((....)).).))	-87.3	60.1
GTACCCGAAAGGGAGTAC ((((((....)))..)))	-63.9	39.9
GGAGCTCGAAAGAGATCC (((.(((....))).)))	-184	64
CGCTTTCGGAAACGAGCG (((..(((....))))))	-104	36.1

Sequence	folding enthalpy [1] [kJ/mol]	Tm [2] [°C]
GATCGTTGTGACGATC ((((((....))))))	-172	60.2
CTAACTGAAAAGTTAG ((((((....))))))	-97.6	45.9
GACGTCGGAAACGACGCC (.(((((....))))).)	-48.5	50.7
GAAGACGAAAGTCGCTTC ((((((....)))..)))	-94.5	47.1
GTTTACCCGAAAGGGAAC (((..(((....))))))	-39.4	26.8
GCTTAGCGAAAGCAACGC ((.(.((....)).).))	-30.8	30.5
GATCGTCTGACGATC ((((((...))))))	-216	54
GATCCGGGCGCGGATC ((((((....))))))	-163	59.8
GATCGTATCGACGATC ((((((....))))))	-146	55.2
GCCACGCGAAAGCGATGC ((..(((....)))..))	-53.3	43.3
GCCCTCGAAAGAGAGGC ((((((....))).)))	-130	58.2
GCGATATATCGC ((((....))))	-108	55.6
GAGGTCGGAAACGGTCTC (((..((....))..)))	-97.9	39.6
GCAATCCGAAAGGAATGC (((.(((....))).)))	-145	54.5
GGCGGTGCGAAAGCAGCC (((..(((....))))))	-62.1	55.8
GATCACCTGAGTGATC ((((((....))))))	-150	57
GGAGTTGCGAAAGCATCC (((..(((....))))))	-53	32.5
GAGGTTGGAAACAACCTC (((((((....)))))))	-181	65.8
GGTAATCCGAAAGGAACC (((..(((....))))))	-82.6	26
GATCGAGGAAACTCGACC (.(((((....))))).)	-62	41.4
CGGTCGGAAACGAACCG ((((((....))).)))	-139	51.6
GGTAGCCGAAAGGCCACC (((.(((....))).)))	-81.4	52.2
GCAGGGCGAAAGCCTGC (((.(((....))))))	-84.9	68

Sequence	folding enthalpy [1] [kJ/mol]	Tm [2] [°C]
GATCGGAGTACCGATC ((((((....))))))	-158	57.5
GATCGATGGTCGATC ((((((...))))))	-123	50.6
GGTGGCGCGAAAGCGACC (((..(((....))))))	-40.9	52.8
GGCGGAACGAAAGTTGCC (((..(((....))))))	-81.8	47.6
GCATAGCGAAAGCCTTGC (((..((....))..)))	-58.2	36.9
GTGGTCGAAAGACATCAC ((((((....)))..)))	-59.9	34.2
GAGATTGGAAACAATCCC (.(((((....))))).)	-82	34
GGAGTCGCGAAAGCGTCC (((..(((....))))))	-51.4	34.1
GGACCACGAAAGTGTCC (((.(((....))))))	-92.1	56.1
GCACACGAAAGTGTGTGC ((((((....)))..)))	-79	68.2
GAGGCGGGAAACCGCCCC (.(((((....))))).)	-29.7	46.4
GACCAGCGAAAGCTGTC (((.(((....))))))	-47.2	45
GCATACGCGAAAGCGTGC (((..(((....))))))	-45.1	48.7
GCGGCCGAAAGGCCTCGC ((((((....)))..)))	-52.2	56.2
GCCTTGCGAAAGCAGCGC ((..(((....)))..))	-61	52.9
GAGTGGGGAAACCCACTC (((((((....)))))))	-125	67.7
GGAACGGGAAACTGTTCC (((((.(....).)))))	-177	53
GTATTTCGAAAGAAGTAC (((.(((....))).)))	-143	40.4
GGCCGCGGAAACACGGCC (((((.(....).)))))	-190	66.1
GCAACTCGAAAGAGGTGC (((.(((....))).)))	-170	65.5
GATCGAGCCATCGATC ((((((....))))))	-166	59.2
GTTACACGAAAGTGAAC (((.(((....))))))	-66.3	36.7
GTCGGGCGAAAGCCAGAC (((.(((....))).)))	-125	65.2
